Values after ≈ are worked out from the molar mass of the structure shown.
Legend:
Assay type in all cases: functional
[1] = tested on: Talaromyces marneffei; assay: Antifungal activity against Penicillium marneffei at 35 degC after 48 hrs
Procedure, shortened: (§1)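 Fungicidal endpoint (MFC). 0.1 ml from each broth-dilution tube was spread on agar plates and c.f.u. counted after 48 h at 35 °C. MFC was the lowest concentration killing 99.9% of the inoculum.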

[2] = tested on: Candida albicans; assay: Antifungal activity against Candida albicans at 35 degC after 48 hrs by broth dilution method
Procedure, shortened: (§2)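 Fungal MIC by broth dilution. Two-fold serial dilutions of compound in nutrient broth were inoculated with about 1.6 × 10⁴–6 × 10⁴ c.f.u./ml. Incubation was 48 h at 35 °C. MIC was the lowest concentration arresting fungal growth.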

[3] = tested on: Candida albicans; assay: Antifungal activity against Candida albicans at 35 degC after 48 hrs; procedure, shortened: as §1
[4] = tested on: Aspergillus fumigatus; assay: Antifungal activity against Aspergillus fumigatus at 35 degC after 48 hrs; procedure, shortened: as §1
[5] = tested on: Candida albicans; assay: Antifungal activity against Candida albicans at 37 degC after 3 to 4 days by agar dilution method
Procedure, shortened: (§3)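 Agar well diffusion for fungi, compounds in DMSO. Sabouraud agar was adjusted to pH 5.7 and lawned with a saline spore suspension (a loopful in 3 ml). Plates were dried 1 h at 37 °C, then wells were punched. Incubation was 3–4 days at 37 °C, with controls in triplicate. Inhibition zones were measured against controls, with griseofulvin as standard.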

[6] = tested on: Pseudomonas aeruginosa; assay: Antibacterial activity against Pseudomonas aeruginosa ATCC 27853 at 37 degC after 24 hrs by disc diffusion method
Procedure, shortened: (§4)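 Disc diffusion on nutrient agar. Plates were spread with 1–2 × […] c.f.u./ml inoculum (0.5 McFarland). Sterile 6.25 mm filter-paper discs were soaked in a known concentration of compound and placed on the agar. Plates were inverted and incubated 24 h at 37 °C. Inhibition zones (mm) were read against solvent and growth controls, with ciprofloxacin as reference.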

[7] = tested on: Klebsiella pneumoniae; assay: Antibacterial activity against Klebsiella pneumoniae ATCC 25922 at 35 degC after 18 to 24 hrs; details: recultured, in the assay text read “Klebsiella pneumoniae (recultured)” for “Klebsiella pneumoniae ATCC 25922”
Procedure, shortened: (§5)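 Bactericidal endpoint (MBC) taken from the broth-dilution MIC tubes. 0.1 ml from each tube was spread on agar plates and c.f.u. counted after 18–24 h. MBC was the lowest concentration completely killing the bacteria.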

[8] = tested on: Staphylococcus aureus; assay: Antibacterial activity against Staphylococcus aureus ATCC 25923 at 37 degC after 24 hrs by disc diffusion method; procedure, shortened: as §4
[9] = tested on: Pseudomonas aeruginosa; assay: Antibacterial activity against Pseudomonas aeruginosa ATCC 27853 at 35 degC after 18 to 24 hrs; procedure, shortened: as §5
[10] = tested on: Trichophyton mentagrophytes; assay: Antifungal activity against Trichophyton mentagrophytes at 37 degC after 3 to 4 days by agar dilution method; details: in the assay text read “agar diffusion method” for “agar dilution method”; procedure, shortened: as §3
[11] = tested on: Escherichia coli; assay: Antibacterial activity against Escherichia coli ATCC 25922 at 37 degC after 24 hrs by disc diffusion method; procedure, shortened: as §4
[12] = tested on: Klebsiella pneumoniae; assay: Antibacterial activity against Klebsiella pneumoniae ATCC 25922 at 37 degC after 24 hrs by broth dilution method; details: recultured, in the assay text read “Klebsiella pneumoniae (recultured)” for “Klebsiella pneumoniae ATCC 25922”
Procedure, shortened: (§6)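 Broth dilution MIC. Nutrient broth held two-fold serial dilutions of compound and was inoculated with about 5 × 10⁵ c.f.u. of actively dividing bacteria. Cultures ran 24 h at 37 °C, with growth checked visually and spectrophotometrically. MIC was the lowest concentration arresting growth. Ciprofloxacin was the standard.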

[13] = tested on: Klebsiella pneumoniae; assay: Antibacterial activity against Klebsiella pneumoniae ATCC 25922 at 37 degC after 24 hrs by disc diffusion method; procedure, shortened: as §4
[14] = tested on: Trichophyton mentagrophytes; assay: Antifungal activity against Trichophyton mentagrophytes at 35 degC after 48 hrs; procedure, shortened: as §1
[15] = tested on: Pseudomonas aeruginosa; assay: Antibacterial activity against Pseudomonas aeruginosa ATCC 27853 at 37 degC after 24 hrs by broth dilution method; details: ATCC 27853, 24 h; procedure, shortened: as §6
[16] = tested on: Staphylococcus aureus; assay: Antibacterial activity against Staphylococcus aureus ATCC 25923 at 35 degC after 18 to 24 hrs; procedure, shortened: as §5
[17] = tested on: Trichophyton mentagrophytes; assay: Antifungal activity against Trichophyton mentagrophytes at 35 degC after 48 hrs by broth dilution method; procedure, shortened: as §2
[18] = tested on: Aspergillus fumigatus; assay: Antifungal activity against Aspergillus fumigatus at 37 degC after 3 to 4 days by agar […] method; procedure, shortened: as §3
[19] = tested on: Escherichia coli; assay: Antibacterial activity against Escherichia coli ATCC 25922 at 35 degC after 18 to 24 hrs; procedure, shortened: as §5
[20] = tested on: Escherichia coli; assay: Antibacterial activity against Escherichia coli ATCC 25922 at 37 degC after 24 hrs by broth dilution method; details: ATCC 25922, 24 h; procedure, shortened: as §6
[21] = tested on: Aspergillus fumigatus; assay: Antifungal activity against Aspergillus fumigatus at 35 degC after 48 hrs by broth dilution method; procedure, shortened: as §2
[22] = tested on: Talaromyces marneffei; assay: Antifungal activity against Penicillium marneffei at 37 degC after 3 to 4 days by agar […] method; procedure, shortened: as §3
[23] = tested on: Staphylococcus aureus; assay: Antibacterial activity against Staphylococcus aureus ATCC 25923 at 37 degC after 24 hrs by broth dilution method; details: ATCC 25923, 24 h; procedure, shortened: as §6
[24] = tested on: Talaromyces marneffei; assay: Antifungal activity against Penicillium marneffei at 35 degC after 48 hrs by broth dilution method; procedure, shortened: as §2

SMILES	MFC [1] [µg/mL]	MIC [2] [µg/mL]	MFC [3] [µg/mL]	MFC [4] [µg/mL]	inhibition zone (IZ) [5] [mm]	inhibition zone (IZ) [6] [mm]	MBC [7] [µg/mL]	inhibition zone (IZ) [8] [mm]	MBC [9] [µg/mL]	inhibition zone (IZ) [11] [mm]	MIC [12] [µg/mL]	inhibition zone (IZ) [13] [mm]	MFC [14] [µg/mL]	MIC [15] [µg/mL]	MBC [16] [µg/mL]	MIC [17] [µg/mL]	inhibition zone (IZ) [18] [mm]	MBC [19] [µg/mL]	MIC [20] [µg/mL]	MIC [21] [µg/mL]	other results
Fc1cc(-c2nnc(COc3ccccc3Cl)o2)c(Cl)cc1Cl	> 100	25 (≈ 66.9 µM)	50 (≈ 134 µM)	12.5 (≈ 33.5 µM)	10	15	50 (≈ 134 µM)	15	25 (≈ 66.9 µM)	18	25 (≈ 66.9 µM)	12	50 (≈ 134 µM)	12.5 (≈ 33.5 µM)	50 (≈ 134 µM)	12.5 (≈ 33.5 µM)	19	12.5 (≈ 33.5 µM)	6.25 (≈ 16.7 µM)	6.25 (≈ 16.7 µM)	inhibition zone (IZ) [10]: 12 mm; Activity [22]: >100 µg/mL; MIC [23]: 12.5 µg/mL (≈ 33.5 µM); MIC [24]: > 100 µg/mL
Cc1cc(Cl)ccc1OCc1nnc(-c2cc(F)c(Cl)cc2Cl)o1	6.25 (≈ 16.1 µM)	6.25 (≈ 16.1 µM)	6.25 (≈ 16.1 µM)	6.25 (≈ 16.1 µM)	28	29	6.25 (≈ 16.1 µM)	20	6.25 (≈ 16.1 µM)	24	6.25 (≈ 16.1 µM)	19	25 (≈ 64.5 µM)	6.25 (≈ 16.1 µM)	6.25 (≈ 16.1 µM)	6.25 (≈ 16.1 µM)	25	12.5 (≈ 32.2 µM)	6.25 (≈ 16.1 µM)	6.25 (≈ 16.1 µM)	inhibition zone (IZ) [10]: 22 mm; inhibition zone (IZ) [22]: 19 mm; MIC [23]: 6.25 µg/mL (≈ 16.1 µM); MIC [24]: 6.25 µg/mL (≈ 16.1 µM)
Cc1ccccc1OCc1nnc(-c2cc(F)c(Cl)cc2Cl)o1	100 (≈ 283 µM)	12.5 (≈ 35.4 µM)	25 (≈ 70.8 µM)	100 (≈ 283 µM)	15	28	50 (≈ 142 µM)	19	6.25 (≈ 17.7 µM)	27	12.5 (≈ 35.4 µM)	16	> 100	6.25 (≈ 17.7 µM)	25 (≈ 70.8 µM)	> 100	10	25 (≈ 70.8 µM)	6.25 (≈ 17.7 µM)	25 (≈ 70.8 µM)	Activity [10]: >100 µg/mL; inhibition zone (IZ) [22]: 8 mm; MIC [23]: 6.25 µg/mL (≈ 17.7 µM); MIC [24]: 25 µg/mL (≈ 70.8 µM)

From ChEMBL document CHEMBL1149771, “Antimicrobial studies of 2,4-dichloro-5-fluorophenyl containing oxadiazoles” (2008)
